Compounds with a hit are over-represented: about 2.3% of the library has one in this group of screens.
CHT allo act – CHT positive allosteric modulators, primary screen, cell-based, membrane potential dye, choline EC20. High affinity choline transporter 1 (Homo sapiens), Q9GZV3. CHT-expressing cells; hits give high values; LV-AA mutant CHT in HEK293 cells. B-score at 10 µM. hit rate 0.49% among 310,000. AID 488977, 2010;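 active means initial fluorescence not abnormally high and integrated response B-score, plate-corrected, over 3 SD above library mean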
Target sequence (Q9GZV3 whole entry, looked up): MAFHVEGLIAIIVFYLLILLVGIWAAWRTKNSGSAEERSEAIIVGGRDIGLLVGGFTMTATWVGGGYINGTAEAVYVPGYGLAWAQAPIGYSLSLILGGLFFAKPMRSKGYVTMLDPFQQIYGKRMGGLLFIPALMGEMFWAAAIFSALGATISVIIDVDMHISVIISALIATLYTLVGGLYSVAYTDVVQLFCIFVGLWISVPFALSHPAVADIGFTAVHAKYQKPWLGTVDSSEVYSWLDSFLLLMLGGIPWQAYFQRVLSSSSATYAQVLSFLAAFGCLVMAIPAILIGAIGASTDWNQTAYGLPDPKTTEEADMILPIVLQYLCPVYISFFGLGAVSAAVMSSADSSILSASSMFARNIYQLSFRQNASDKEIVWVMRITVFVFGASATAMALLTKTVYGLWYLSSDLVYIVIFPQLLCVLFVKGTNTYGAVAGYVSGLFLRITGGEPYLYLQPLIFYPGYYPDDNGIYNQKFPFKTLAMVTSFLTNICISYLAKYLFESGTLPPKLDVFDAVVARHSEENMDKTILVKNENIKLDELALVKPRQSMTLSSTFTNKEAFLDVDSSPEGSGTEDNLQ
NR2E3 ag-1 – NR2E3 agonists in two-hybrid cells, primary screen, cell-based, luminescence, CHO-S, Gal4-NCOR/VP16-NR2E3. luciferase. hit rate 0.35% among 360,000. inhibition of corepressor binding, % at 3.98 µM;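 active means inhibition above the mean of all tested compounds plus 3 SD, cut at about 70% in these data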;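 further: 0% = DMSO with NR2E3 transfected cells and 100% = cells lacking NR2E3 construct; higher means lower luciferase signal from less NR2E3 corepressor binding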
GalR3 antagonist – GalR3 antagonists in HEK293 cells, primary screen, cell-based, fluorescence readout | Galanin receptor type 3 (Homo sapiens), O60755 | HEK293 GalR3-CNG cAMP membrane potential fluorescence; galR3 body fused to GalR1 C-terminus | inhibition, % at 3 µM | hit rate 0.44% among 360,000 | AID 651719, 2012;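 active means inhibition above the screen-wide average plus 3 SD, cut at about 13% in these data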;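 further: forskolin and galanin both at EC90 stimulate the cells; cAMP rise reported by CNG channel membrane potential dye signal; 0% = forskolin plus galanin with DMSO and 100% = forskolin alone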
CHT inh – inhibitors of human choline transporter CHT | High affinity choline transporter 1 (Homo sapiens), Q9GZV3 | CHT-expressing cells, membrane potential dye, choline response; hits give low values | B-score at 10 µM | hit rate 0.86% among 310,000 | AID 488975, 2010;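 active means B-score over 3 SD under the library average, and starting fluorescence ratio not unusually high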;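 further: choline stimulus applied at its EC90 after an EC20 pre-addition; B-score computed on integrated fluorescence ratio after choline addition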
COUP-TFII inh – NR2F2 transcriptional activity inhibitors, primary screen, cell-based, luciferase reporter, HEK293T, luminescence. hit rate 0.7% among 370,000. inhibition, % at 8.6 µM. HEK293T NGFI-A luciferase reporter;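 active means inhibition above a per-plate cutoff, mean inhibition of test wells between control levels plus 3 SD, cut at about 38% in these data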;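 further: cells cotransfected with COUP-TFII expression vector driving the NGFI-A reporter; 0% = median of COUP-TF2 test wells and 100% = reporter-only cells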
NR2E3 ag-2 – inhibitors of NR2E3-RetCOR corepressor binding, primary screen, NR2E3 agonist project, biochemical, TR-FRET, GST-NR2E3, biotin-RetCOR; 1536-well; inhibition of corepressor binding, % at 4.78 µM; Photoreceptor-specific nuclear receptor (Homo sapiens), Q9Y5X4; hit rate 0.12% among 320,000;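 active means percent inhibition above the cutoff of mean plus 3 SD of all tested compounds, set per screening campaign, cut at about 20% in these data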;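 further: 0% = DMSO wells and 100% = biotin wells as full block of FRET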
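Assay system: NR2E3–RetCOR corepressor complex. Quantity: 1.35 nM GST-NR2E3. Buffer or medium: pH 7.5 Tris-based buffer. Reagent: biotinylated RetCOR corepressor at 7 nM final. Schedule: 5 h at 4 °C. Detection: TR-FRET, emission read at 617 and 671 nm. Replicates: one well per compound, singlicate testing.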
GalR3 conf – GalR3 antagonist hit confirmation, cell-based, fluorescence, triplicate. shares compounds with GalR3 antagonist. HEK293 GalR3 CNG cAMP biosensor, membrane potential fluorescence; galR3 fused to GalR1 carboxy tail; challenged with forskolin and galanin at EC90. inhibition, % at 3 µM. hit rate 59% among 1,600. AID 652245, 2013;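 active means inhibition above the primary screen's cutoff, the mean inhibition of all screened compounds plus 3 SD, cut at about 13% in these data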;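 further: 0% = forskolin plus galanin and 100% = forskolin alone with DMSO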
CNG parental – nonspecific cAMP agonists in parental HEK-CNG cells, counter-screen for GalR3 antagonist project, cell-based, fluorescence, high throughput. AID 652268, 2013. HEK293-CNG parental cells, cAMP membrane potential fluorescence; normalised: DMSO wells 0%, forskolin wells 100%. shares compounds with GalR3 antagonist. activation, % at 3 µM. hit rate 10% among 1,600; in the data active means activation above about 1.3%
VP16 Luc counter – Gal4-VP16 luciferase reporter inhibitors, counter-screen for COUP-TFII antagonist project, cell-based, luminescence, HEK293. shares compounds with COUP-TFII inh. inhibition, % at 8.5 µM. hit rate 25% among 2,500; in the data active means inhibition above about 13%
COUP-TFII conf – NR2F2 transcriptional activity inhibitors, confirmation, cell-based, luciferase reporter, HEK293, triplicate. shares compounds with COUP-TFII inh. HEK293 NGFI-A luciferase reporter, luminescence. inhibition, % at 8.5 µM. hit rate 45% among 2,500;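 active means mean inhibition over three repeats above a set limit taken from the earlier primary screen, cut at about 38% in these data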;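 further: 100% = cells given the luciferase reporter alone without the COUP-TF2 vector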
* = called active by the depositor; i = inactive; nt = no result shown.

SMILES	CHT allo act	NR2E3 ag-1	GalR3 antagonist	CHT inh	COUP-TFII inh	NR2E3 ag-2	GalR3 conf	CNG parental	VP16 Luc counter	COUP-TFII conf
O=C(NCC1CCN(Cc2ccc(Cl)cc2)CC1)C1CCCN(c2ncnc3c2nc2n3CCCCC2)C1 (stereo not given)	i	-9	62*	i	58*	0	84*	2.0*	8	34
CCCCCCCCCn1ccc(=N)cc1	i	12	96*	i	77*	0	110*	0	22*	82*
Cc1c(Cl)cccc1NC(=O)CN1CCN(CCO)CC1	i	-7	-6	i	-13	0	nt	nt	nt	nt
NC(=O)/C(=C/c1ccco1)NC(=O)/C=C/c1ccccc1	i	-14	-5	i	-12	1	nt	nt	nt	nt
CC(=O)Nc1cccc(C(=O)/C=C/c2ccc(Br)cc2)c1	i	-5	15*	i	5	-3	30*	0	nt	nt
O=C(c1cccs1)N1CCOCC1	i	-4	13*	i	2	1	7	0	nt	nt
CCC(C(=O)Nc1nc(C)c(C(=O)OC)s1)c1ccccc1 (stereo not given)	i	-18	3	i	3	0	nt	nt	nt	nt
CC(=O)N1c2ccc(S(=O)(=O)N3CCCC(C(=O)Nc4ccc(C)cc4)C3)cc2CC1C (stereo not given)	nt	-33	1	nt	-3	nt	nt	nt	nt	nt
Cc1cccc(-c2ncc(CN3CCN(C4CCCC4)C(CCO)C3)cn2)c1 (stereo not given)	i	8	-1	i	3	2	nt	nt	nt	nt
OCCC1CN(Cc2cnc(-c3ccc(Cl)cc3)nc2)CCN1C1CCCCC1 (stereo not given)	i	-3	83*	i	37*	3	13*	0	-26	0
COC(=O)[C@]12C[C@H](CC(=O)NCCc3ccccc3OC)C(=O)N(CCc3ccc(OC)c(OC)c3)C1=C[C@H](C1CCCC1)O[C@@H]2C	nt	nt	nt	nt	-4	nt	nt	nt	nt	nt
Cc1ccccc1OCCCCn1cnc2ccccc21	i	68	77*	i	39*	1	19*	-1	-16	17
O=C1N(Cc2ccccc2)c2ccccc2C12CCCc1sc(CCc3ccccc3)nc12 (stereo not given)	nt	nt	nt	nt	4	nt	nt	nt	nt	nt
CCOc1cc(CCNC(=O)c2cc3sccc3n2CC)ccc1OC	nt	nt	nt	nt	10	nt	nt	nt	nt	nt
CCCCc1ccc(NC(=O)c2ccc(NS(C)(=O)=O)cc2)cc1	i	-5	-4	i	-8	5	nt	nt	nt	nt
O=C(CCNC(=O)c1ccccc1Cl)Nc1ccc2c(c1)OCO2	i	-12	1	i	-15	-2	nt	nt	nt	nt
CCC(=O)Nc1ccc(N2CCN(C(=O)c3ccccc3C)CC2)cc1	i	0	-6	i	5	0	nt	nt	nt	nt
CC1(C)CC(N2CCCCC2)=CC(=[N+]2CCCCC2)C1	i	-6	47*	i	67*	2	13*	0	9	51*
COn1c(SCc2cccnc2)nc2ccccc2c1=O	i	-27	nt	i	18	-1	3	1	nt	nt
Cc1ccc(CSc2nnc(CCCCCNC(=O)OC(C)(C)C)o2)cc1	i	4	3	i	-5	0	nt	nt	nt	nt
COc1ccc(-c2ccc3oc(-c4ccc(OC)cc4)c(C#CCO)c3c2)cc1	i	-7	95*	i	45*	-4	110*	-1	-5	70*
O=C(CSC1=NCCS1)Nc1ccnc2ccccc12	i	39	99*	i	41*	0	109*	0	6	51*
CN(C)S(=O)(=O)c1cccc(C(=O)N/N=C\c2cccc(C#N)c2)c1	nt	nt	nt	nt	5	nt	nt	nt	nt	nt
O=C(COc1ccc(Br)cc1Br)NC1CCCC1	i	-75	42*	i	47*	2	73*	0	-123	-3
COc1ccc(C(=O)N2CCN(c3ccc([N+](=O)[O-])c(NCCc4ccc(OC)c(OC)c4)c3)CC2)cc1	i	24	24*	i	39*	-1	92*	0	12	89*
SMILES	CHT allo act	NR2E3 ag-1	GalR3 antagonist	CHT inh	COUP-TFII inh	NR2E3 ag-2	GalR3 conf	CNG parental	VP16 Luc counter	COUP-TFII conf
CCN1CCN(S(=O)(=O)c2cc(OCC(=O)NC3CCCCC3)c(C)cc2Cl)CC1	i	32	25*	i	46*	2	55*	0	9	37
CCCCCCCn1ccc(=N)cc1	i	18	16*	i	80*	1	33*	0	24*	77*
CC1CCN(C(=O)c2[nH]cnc2C(=O)NCc2ccccc2)CC1	nt	-5	nt	nt	-21	4	11	0	nt	nt
C/C(CC1CC(C)(C)OC1=O)=N\NC(N)=S (stereo not given)	i	-15	-1	i	-11	-1	nt	nt	nt	nt
O=[N+]([O-])c1ccc(N=Nc2c(Cl)cc(O)cc2Cl)cc1	i	13	35*	i	64*	-2	31*	3.9*	-73	49*
C=CCn1c(SCc2c(Cl)cccc2Cl)nnc1-c1cccc(C)c1	nt	nt	nt	nt	16	nt	nt	nt	nt	nt
CC(=O)c1c(N2CCCCC2)nc(=S)n(-c2ccccc2)c1C	i	-57	nt	i	-32	1	0	1	nt	nt
CCCCCOc1ccc(CSC(=N)N)cc1[N+](=O)[O-]	i	-52	-5	i	-17	1	nt	nt	nt	nt
COC(=O)[C@]12CCCCC=C1N(Cc1cccc3ccccc13)C(=O)[C@H](CC(=O)NCc1ccc(OC)c(OC)c1)C2	nt	12	14*	nt	97*	nt	76*	0	6	58*
Cc1ccc(Oc2ccc(C(=O)NCc3ccncc3)cc2)cc1	nt	-5	83*	nt	74*	nt	97*	-1	-7	41*

Bioassay records from PubChem.
